By IC50 is commonly meant the concentration that gives 50% inhibition.

Molecules are shown by their SMILES. Calls of active or inactive are those of the source. The calls are words filed in the database; no cut-off is given here.

Experiment [1] has as its system SW480. The experiment in a line: Cell cycle arrest in human SW480 cells assessed as polyploid cells generation at 30 uM after 48 hrs by flow cytometry. The format is functional, cell-based. In a few lines:
(§1)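 SW480 cells treated 48 h at 30 µM in 0.1% DMSO medium. DNA content measured by propidium iodide flow cytometry. Cells gated as 2n G0/G1, S (2<n<4), 4n G2/M and >4n (polyploid). Data are means ± SD of a representative experiment among three independent.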
Background: In flow cytometry, cells or beads pass a laser one at a time.

Experiment [2] relates to SW480. The experiment in a line: Cell cycle arrest in human SW480 cells assessed as tetraploid cells generation at 30 uM after 48 hrs by flow cytometry. The format is functional, cell-based. In a few lines:
as §1

In experiment [3] the test system is SW480. The experiment in a line: Antiproliferative activity against human SW480 cells assessed as cell viability using propidium iodide staining after 48 hrs. The class given is functional, cell-based. The conditions noted are these: for IC50: SW480, 48 h. In a few lines:
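SW480 cells grown in RPMI with 10% FBS and 1% antibiotics; 30,000 cells/well seeded, treated after 24 h with compound in 0.1% DMSO (1 nM to 100 µM; 0.1% DMSO control). At 48 h adherent (trypsinized) plus detached cells stained with 1 µg/mL propidium iodide, counted by flow cytometry. IC50 from parametric regression of % viable cells vs control; triplicate wells, three experiments.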

The test system of experiment [4] is SW480. The experiment in a line: Cell cycle arrest in human SW480 cells assessed as disturbance of diploid cells at 30 uM after 48 hrs by flow cytometry. The format is functional, cell-based. In a few lines:
as §1

The test system of experiment [5] is SW480. The experiment in a line: Cell cycle arrest in human SW480 cells assessed as accumulation at G0/G1 phase at 30 uM after 48 hrs by flow cytometry. The class given is functional. The procedure, abridged:
as §1

The test system of experiment [6] is SW480. The experiment in a line: Cell cycle arrest in human SW480 cells assessed as >4n cells at 30 uM after 48 hrs by flow cytometry. The format is functional. The procedure, abridged: as §1
Experiment [7] deals with SW480. The experiment in a line: Cell cycle arrest in human SW480 cells assessed as 4n cells at 30 uM after 48 hrs by flow cytometry. The class given is functional. In a few lines: as §1
For experiment [8], the system named is SW480. The experiment in a line: Cell cycle arrest in human SW480 cells assessed as accumulation at S phase at 30 uM after 48 hrs by flow cytometry. The format is functional. The procedure, abridged:
as §1

The test system of experiment [9] is SW480. The experiment in a line: Antiproliferative activity against human SW480 cells assessed as cell viability using propidium iodide staining at 0.2 uM after 72 hrs. The class given is functional, cell-based. The procedure, abridged:
(§2)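 SW480 cells (RPMI, 10% FBS, 1% antibiotics) seeded at 30,000/well and treated 24 h later in 0.1% DMSO medium; 0.1% DMSO alone as control. After 24, 48 and 72 h, trypsinized adherent plus detached cells were labelled with 1 µg/mL propidium iodide and viable (PI-excluding) cells counted by flow cytometry. Triplicate wells; representative of three experiments, means ± SD.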

Experiment [10] deals with SW480. The experiment can be described thus: Cell cycle arrest in human SW480 cells assessed as increase of 4n and >4n cells at 0.2 uM after 48 hrs by flow cytometry. The format is functional, cell-based. The procedure, abridged:
(§3)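 SW480 cells treated for 48 h at 0.2, 0.5 or 1.0 µM. DNA content was read by propidium iodide staining and flow cytometry. Populations were gated as 2n G0/G1, S (2<n<4), 4n G2/M and >4n. Means ± SD of a representative experiment out of three.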

The subject of experiment [11] is SW480. The experiment can be described thus: Antiproliferative activity against human SW480 cells assessed as cell viability using propidium iodide staining. The class given is functional, cell-based. The conditions noted are these: TDE = time-dependent effect. The procedure, abridged:
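SW480 colon carcinoma cells grown in RPMI with 10% FBS and 1% antibiotics. 30,000 cells/well were seeded, then treated after 24 h in medium with 0.1% DMSO (vehicle control 0.1% DMSO) at 1 nM to 100 µM for 48 h. Adherent plus detached cells were stained with 1 µg/mL propidium iodide and counted by flow cytometry. IC50 came from parametric regression of % viable cells vs control. Triplicate wells, three experiments.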

Experiment [12] has as its system SW480. The experiment can be described thus: Antiproliferative activity against human SW480 cells assessed as cell viability using propidium iodide staining at 0.5 uM after 72 hrs. The format is functional, cell-based. The procedure, abridged: as §2
For experiment [13], the system named is SW480. The experiment can be described thus: Cell cycle arrest in human SW480 cells assessed as accumulation of polyploid cells at 0.5 uM after 48 hrs by microscopic analysis. The class given is functional, cell-based. In a few lines:
(§4)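 SW480 cells left untreated or exposed to 0.5 µM for 48 h. Actin was immunostained (Alexa 488) to show cell shape and nuclei were stained with Hoechst 33342. Fluorescence microscopy at 100x with identical settings; example of three independent experiments.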

In experiment [14] the test system is SW480. The experiment in a line: Cell cycle arrest in human SW480 cells assessed as increase of 4n and >4n cells at 0.5 uM after 48 hrs by flow cytometry. The format is functional, cell-based. In a few lines: as §3
The subject of experiment [15] is SW480. The experiment in a line: Cell cycle arrest in human SW480 cells assessed as increase of 4n and >4n cells at 1 uM after 48 hrs by flow cytometry. The class given is functional, cell-based. The procedure, abridged: as §3
The subject of experiment [16] is SW480. The experiment can be described thus: Cell cycle arrest in human SW480 cells assessed as mitotic disturbances using Hoechst staining at 0.5 uM after 48 hrs by microscopic analysis. The class given is functional, cell-based. In a few lines:
as §4

In experiment [17] the test system is SW480. The experiment in a line: Cell cycle arrest in human SW480 cells assessed as cytokinesis cells at 0.5 uM after 48 hrs by microscopic analysis. The format is functional, cell-based. In a few lines: as §4
For experiment [18], the system named is SW480. The experiment can be described thus: Antiproliferative activity against human SW480 cells assessed as cell viability using propidium iodide staining after 48 hrs. Conditions: SW480, 48 h.

For the compound `COc1ccc(/C=C\c2cc(OC)cc(OC)c2O)cc1`, the result with SW480 [1], with SW480 [2] and in the experiment with SW480 [4] was Active. Further, the IC50 in the experiment on SW480 [3] was 18 µM.

On to `COc1cc(/C=C\c2cc(OC)cc(OC)c2)cc(OC)c1`, for which the outcome with SW480 [1], with SW480 [2] and in the experiment with SW480 [4] was Active. Moreover, in the experiment on SW480 [3], the IC50 came out at 13 µM.

In the case of `COc1cc(/C=C/c2cc(OC)cc(OC)c2)cc(OC)c1`, the Activity is listed as 50% with SW480 [5], 10% in the experiment on SW480 [6], 25% in the experiment with SW480 [7] and 15% in the experiment on SW480 [8]. Also, the IC50 in the experiment on SW480 [3] stood at 48 µM.

`Oc1ccc(/C=C\c2cc(O)cc(O)c2)cc1` [CIS-RESVERATROL]: the Activity in the experiment on SW480 [5] came out at 50%; in the experiment on SW480 [6], 10%; with SW480 [7], 25%; in the experiment with SW480 [8], 15%. The IC50 in the experiment with SW480 [3] was 90 µM.

For `COc1cc(/C=C/c2ccc(OC)c(OC)c2)cc(OC)c1` [(E)-3,4,3',5'-TETRAMETHOXYSTILBENE], the Activity with SW480 [5] came out at 50%; in the experiment with SW480 [6], 10%; in the experiment with SW480 [7] it was 25%; in the experiment on SW480 [8], 15%. In the experiment with SW480 [3], the IC50 turned out to be 100 µM.

With `COc1ccc(/C=C/c2cc(OC)cc(OC)c2O)cc1`, the result in the experiment with SW480 [1], in the experiment on SW480 [2] and in the experiment with SW480 [4] was Active. In addition, in the experiment on SW480 [3], the IC50 was 43 µM.

For the compound `COc1cc(/C=C/c2ccc(OC)c(OC)c2)c(O)c(OC)c1`, the IC50 with SW480 [3] is 42 µM.

Consider `COc1ccc(/C=C\c2cc(OC)cc(OC)c2)cc1` [8Z-3,4',5-TRIMETHOXYSTILBENE], for which the result with SW480 [9], with SW480 [10] and in the experiment with SW480 [12] was inactive. Further, the result in the experiment with SW480 [1], in the experiment on SW480 [2], in the experiment on SW480 [13], with SW480 [14], in the experiment on SW480 [15] and in the experiment on SW480 [16] was Active. In addition, the outcome in the experiment with SW480 [17] and in the experiment with SW480 [4] was Active. In addition, the Activity entry was “tde” in the experiment with SW480 [11] and “Dose-dependent effect” in the experiment with SW480 [3]. For the same compound, the IC50 in the experiment on SW480 [3] and with SW480 [18] was 0.3 µM in each case.

For `COc1cc(/C=C\c2ccc(OC)c(OC)c2)cc(OC)c1` [(Z)-3,4,3',5'-TETRAMETHOXYSTILBENE], the result in the experiment with SW480 [1], in the experiment with SW480 [2] and with SW480 [4] was Active. In the experiment on SW480 [3], the IC50 was 9.5 µM.

For `COc1cc(/C=C/c2cc(OC)cc(OC)c2O)cc(OC)c1`, the Activity is recorded as 50% in the experiment with SW480 [5], 10% with SW480 [6], 25% in the experiment with SW480 [7] and 15% in the experiment with SW480 [8]. In addition, the IC50 in the experiment on SW480 [3] is 17 µM.

As for `COc1cc(/C=C\c2cc(OC)cc(OC)c2O)cc(OC)c1`, the outcome with SW480 [1], in the experiment on SW480 [2] and with SW480 [4] was Active. Moreover, in the experiment on SW480 [3], the IC50 is 7 µM.

Take `Oc1ccc(/C=C/c2cc(O)cc(O)c2)cc1` [RESVERATROL]: in the experiment on SW480 [3], the IC50 came out at 20 µM.

Turning to `COc1ccc(/C=C/c2cc(OC)cc(OC)c2)cc1` [TRISMETHOXYRESVERATROL], the outcome in the experiment on SW480 [1], in the experiment on SW480 [2] and in the experiment with SW480 [4] was Active. Further, the IC50 in the experiment with SW480 [3] came out at 54 µM.

With `COc1cc(/C=C\c2ccc(OC)c(OC)c2)c(O)c(OC)c1`, the result with SW480 [1], with SW480 [2] and with SW480 [4] was Active. In the experiment with SW480 [3], the IC50 came out at 10 µM.

The values are drawn from ChEMBL document CHEMBL1177861, “Structural determinants of resveratrol for cell proliferation inhibition potency: experimental and docking studies of new analogs” (Eur J Med Chem, 2010).
